Source: ChEMBL document CHEMBL4304821, “Synthesis and structure-activity relationship of nitrile-based cruzain inhibitors incorporating a trifluoroethylamine-based P2 amide replacement” (Bioorg Med Chem, 2019)
Active and inactive are the calls of the source. The rule behind the calls is not given here.

Legend:
Trypanosoma cruzi = assay: Antitrypanosomal activity against Trypanosoma cruzi Y strain amastigotes infected in human U2OS cells assessed as parasite growth inhibition after 72 hrs post infection by DRAQ5 staining based analysis; assay type: functional, organism-based
Procedure, shortened: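 U2OS cells were seeded at 700/well in high DMEM and held 24 h at 37 °C/5% CO2. They were infected with T. cruzi Y strain trypomastigotes from LLC-MK2 cultures at 4 parasites per host cell. Compounds were added on day 3 as 17 points of 2-fold dilution from 100 µM (1% DMSO final), with 96 h exposure. Cells were PFA-fixed, Draq5-stained and imaged. Infection ratio was normalized to infected DMSO and non-infected controls, and EC50 came from a sigmoidal fit. Two independent experiments were run.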

Cruzipain [1] = molecular target: T1, Cruzipain (Trypanosoma cruzi, UniProt P25779); assay: Inhibition of Trypanosoma cruzi cruzain using Z-Phe-Arg-7-amido-4-methylcoumarin as substrate preincubated for 2 mins followed by susbtrate addition by fluorescence based analysis
T1 sequence (P25779 whole entry, the tested form may be a part): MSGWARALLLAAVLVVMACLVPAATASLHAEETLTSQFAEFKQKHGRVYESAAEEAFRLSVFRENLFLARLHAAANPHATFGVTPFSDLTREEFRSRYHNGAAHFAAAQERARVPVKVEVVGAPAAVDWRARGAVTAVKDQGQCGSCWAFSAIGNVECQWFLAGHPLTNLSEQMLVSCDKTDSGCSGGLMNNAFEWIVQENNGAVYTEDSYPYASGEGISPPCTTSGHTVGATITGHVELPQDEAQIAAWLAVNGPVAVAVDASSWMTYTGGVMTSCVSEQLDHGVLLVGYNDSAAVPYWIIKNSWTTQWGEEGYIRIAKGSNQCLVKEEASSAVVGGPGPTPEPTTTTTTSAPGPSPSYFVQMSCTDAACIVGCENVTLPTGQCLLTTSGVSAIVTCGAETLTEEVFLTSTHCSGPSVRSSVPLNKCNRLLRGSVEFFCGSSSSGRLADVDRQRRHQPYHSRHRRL
Procedure, shortened: (§1)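 Recombinant cruzain was the catalytic domain of cruzipain without the C-terminal extension, used at 0.15 nM. The assay ran at 37 °C in 100 mM acetate buffer pH 5.5 with 300 mM NaCl, 5 mM DTT, 5% v/v DMSO and 0.01% Triton X-100. Hydrolysis of Z-Phe-Arg-AMC was followed as rate by fluorescence (ex 355/em 460 nm).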

[2] = Lipophilicity, log Kw of compound by HPLC analysis; assay type: physicochemical
[3] = molecular target: Cruzipain (Trypanosoma cruzi) (UniProt P25779); assay: Inhibition of Trypanosoma cruzi cruzain assessed as initial velocity using Z-Phe-Arg-7-amido-4-methylcoumarin as substrate preincubated for 2 mins followed by susbtrate addition by fluorescence based analysis; procedure, shortened: as §1
Sequence of Cruzipain (Trypanosoma cruzi) (P25779 123-467 limits assumed): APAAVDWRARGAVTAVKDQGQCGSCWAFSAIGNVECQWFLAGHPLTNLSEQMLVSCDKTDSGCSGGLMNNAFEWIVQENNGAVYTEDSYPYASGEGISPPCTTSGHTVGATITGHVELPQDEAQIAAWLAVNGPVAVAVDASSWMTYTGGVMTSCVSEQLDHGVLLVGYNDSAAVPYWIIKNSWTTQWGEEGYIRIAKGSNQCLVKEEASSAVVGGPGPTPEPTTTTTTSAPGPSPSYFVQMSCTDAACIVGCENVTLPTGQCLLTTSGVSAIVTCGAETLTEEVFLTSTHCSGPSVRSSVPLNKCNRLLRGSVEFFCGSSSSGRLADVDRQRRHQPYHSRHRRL

Procathepsin L = Procathepsin L (Homo sapiens, UniProt P07711); assay: Inhibition of Cathepsin L (unknown origin) using Z-Phe-Arg-7-amido-4-methylcoumarin as substrate preincubated for 2 mins followed by susbtrate addition by fluorescence based analysis
Sequence of Procathepsin L (P07711 whole entry): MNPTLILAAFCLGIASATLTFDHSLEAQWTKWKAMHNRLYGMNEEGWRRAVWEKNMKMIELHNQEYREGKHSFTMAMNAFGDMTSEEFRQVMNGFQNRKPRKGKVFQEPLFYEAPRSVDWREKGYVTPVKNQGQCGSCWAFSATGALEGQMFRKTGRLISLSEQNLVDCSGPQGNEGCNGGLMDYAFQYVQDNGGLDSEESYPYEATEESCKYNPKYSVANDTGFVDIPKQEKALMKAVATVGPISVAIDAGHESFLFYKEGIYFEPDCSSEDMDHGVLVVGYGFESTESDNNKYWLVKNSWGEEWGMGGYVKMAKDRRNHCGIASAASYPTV
Procedure, shortened: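 Cathepsin L was used at 0.30 nM, at 37 °C in 100 mM acetate buffer pH 5.5 with 300 mM NaCl, 1 mM DTT, 1 mM EDTA, 5% v/v DMSO and 0.01% Triton X-100. Z-Phe-Arg-AMC hydrolysis rate was monitored by fluorescence (ex 355/em 460 nm).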

Cruzipain [4] = molecular target: T1, Cruzipain; assay: Inhibition of Trypanosoma cruzi cruzain assessed as inhibitor constant using Z-Phe-Arg-7-amido-4-methylcoumarin as substrate preincubated for 2 mins followed by susbtrate addition by fluorescence based analysis; procedure, shortened: as §1
[5] = Cytotoxicity in human U2OS cells assessed as reduction in cell viability after […] by DRAQ5 staining based analysis
Procedure, shortened: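 Infected U2OS cells (Y strain, 4 parasites/cell) were exposed to 17 2-fold concentrations starting at 100 µM in 1% DMSO. Exposure was 96 h. Wells were PFA-fixed, Draq5-stained and imaged at 20X to count host cells. CC50 is the concentration that lowers the cell ratio to 0.5 versus the mean cell number in DMSO negative-control wells. Duplicate independent experiments.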

| SMILES | Activity (Trypanosoma cruzi) | Ki (Cruzipain [1]) | logKw [2] | V0 [3] | Ki (Procathepsin L) | Ki (Cruzipain [4]) | EC50 (Trypanosoma cruzi) | CC50 [5] |
| --- | --- | --- | --- | --- | --- | --- | --- | --- |
| N#C[C@H](Cc1ccccc1)NC(=O)[C@H](Cc1ccccc1)N[C@H](c1ccc(-c2ccccc2)cc1)C(F)(F)F | inactive | > 10 µM | – | – | – | – | – | – |
| CC(C)C[C@H](N[C@H](c1ccc(-c2ccccc2)cc1)C(F)(F)F)C(=O)N[C@H](C#N)Cc1ccccc1 | inactive | 0.251 µM | 3.1 | – | – | – | – | – |
| CC(C)C[C@H](N[C@@H](c1ccc(-c2ccccc2)cc1)C(F)(F)F)C(=O)N[C@H](C#N)Cc1ccccc1 | inactive | 0.000631 µM | 3.2 | 3.22 RFU/s | 1.58 µM | – | – | – |
| COc1ccc(C[C@H](N[C@@H](c2ccccc2)C(F)(F)F)C(=O)NC2(C#N)CC2)cc1 | inactive | 3.98 µM | 1.4 | 3.56 RFU/s | – | – | – | – |
| CC(C)C[C@H](N[C@@H](c1ccccc1)C(F)(F)F)C(=O)NC1(C#N)CC1 | inactive | 0.0398 µM | – | – | – | – | – | – |
| CC(C)C[C@H](N[C@H](c1ccccc1)C(F)(F)F)C(=O)N[C@H](C#N)Cc1ccccc1 | inactive | 0.398 µM | 2.2 | 2.71 RFU/s | 0.251 µM | – | – | – |
| COc1ccc(C[C@H](N[C@H](c2ccccc2)C(F)(F)F)C(=O)N[C@H](C#N)Cc2ccccc2)cc1 | inactive | 3.98 µM | 2.7 | – | 1.58 µM | – | – | – |
| CC(C)C[C@H](N[C@H](c1ccc(-c2ccc(F)cc2)cc1)C(F)(F)F)C(=O)NC1(C#N)CC1 | inactive | 0.0794 µM | 2.8 | – | 1 µM | – | – | – |
| CC(C)C[C@H](N[C@@H](c1ccc(-c2cncnc2)cc1)C(F)(F)F)C(=O)N[C@H](C#N)Cc1ccccc1 | inactive | 0.00158 µM | – | 2.91 RFU/s | 0.0251 µM | – | – | – |
| CC(C)C[C@H](N[C@@H](c1ccc(-c2ccc(F)cc2)cc1)C(F)(F)F)C(=O)NC1(C#N)CC1 | – | – | – | 3.87 RFU/s | – | 4.06 µM | – | – |
| CC(C)C[C@H](N[C@@H](c1ccc(-c2ccccc2)cc1)C(F)(F)F)C(=O)NC1(C#N)CC1 | inactive | 0.00794 µM | 2.6 | 3.85 RFU/s | 0.794 µM | – | – | – |
| N#CC1(NC(=O)[C@H](Cc2ccccc2)N[C@@H](c2cccc(Cl)c2)C(F)(F)F)CC1 | – | – | – | 3.65 RFU/s | – | 0.00401 µM | – | – |
| N#CC1(NC(=O)[C@H](Cc2ccccc2)N[C@@H](c2ccc(Br)cc2)C(F)(F)F)CC1 | inactive | 2 µM | 1.7 | 3.6 RFU/s | 0.251 µM | – | – | – |
| COc1ccc(C[C@H](N[C@@H](c2ccccc2)C(F)(F)F)C(=O)O)cc1 | – | – | – | 3.85 RFU/s | – | 0.0388 µM | – | – |
| COc1ccc(C[C@H](N[C@@H](c2ccccc2)C(F)(F)F)C(=O)N[C@@H](C#N)Cc2ccccc2)cc1 | inactive | 0.398 µM | 2.7 | – | 0.631 µM | – | – | – |
| COc1ccc(C[C@H](N[C@H](c2ccccc2)C(F)(F)F)C(=O)N[C@@H](C#N)Cc2ccccc2)cc1 | inactive | > 10 µM | – | – | > 10 µM | – | – | – |
| CC(C)C[C@H](NC(=O)c1ccccc1)C(=O)N[C@H](C#N)Cc1ccccc1 | inactive | 0.0501 µM | – | – | 0.0631 µM | – | – | – |

| SMILES | Activity (Trypanosoma cruzi) | Ki (Cruzipain [1]) | logKw [2] | V0 [3] | Ki (Procathepsin L) | Ki (Cruzipain [4]) | EC50 (Trypanosoma cruzi) | CC50 [5] |
| --- | --- | --- | --- | --- | --- | --- | --- | --- |
| N#C[C@@H](Cc1ccccc1)NC(=O)[C@H](Cc1ccccc1)N[C@@H](c1ccccc1)C(F)(F)F | inactive | 2.51 µM | 2.6 | – | 0.631 µM | – | – | – |
| CC(C)C[C@H](N[C@H](c1ccc(-c2ccccc2)cc1)C(F)(F)F)C(=O)NC1(C#N)CC1 | inactive | 0.0631 µM | 2.8 | – | 0.631 µM | – | – | – |
| N#CC1(NC(=O)[C@@H](Cc2c[nH]c3ccccc23)N[C@@H](c2ccccc2)C(F)(F)F)CC1 | – | > 10 µM | – | – | 1.26 µM | – | 25.6 µM | – |
| N#CC1(NC(=O)[C@H](Cc2ccccc2)N[C@H](c2cccc(Cl)c2)C(F)(F)F)CC1 | inactive | 3.16 µM | 1.7 | 5.81 RFU/s | – | – | – | – |
| CC(C)C[C@H](N[C@H](c1ccccc1)C(F)(F)F)C(=O)NC1(C#N)CC1 | inactive | 0.2 µM | 1.1 | 3.75 RFU/s | – | 0.143 µM | – | – |
| CC(C)(F)C[C@H](N[C@@H](c1ccc(-c2ccc(S(C)(=O)=O)cc2)cc1)C(F)(F)F)C(=O)NC1(C#N)CC1 [ODANACATIB] | inactive | – | 2 | – | 1.26 µM | – | – | – |
| COc1ccc(C[C@H](N[C@H](c2ccccc2)C(F)(F)F)C(=O)O)cc1 | – | – | – | 5.2 RFU/s | – | 0.36 µM | – | – |
| N#CC1(NC(=O)[C@H](Cc2ccccc2)N[C@@H](c2ccccc2)C(F)(F)F)CC1 | inactive | 1 µM | 1 | 2.18 RFU/s | 0.158 µM | – | – | – |
| CC(C)C[C@H](NC(=O)c1ccccc1)C(=O)NC1(C#N)CC1 | inactive | 0.0501 µM | – | – | 0.02 µM | – | – | – |
| O=C(O)[C@H](Cc1c[nH]c2ccccc12)N[C@@H](c1cccc(Cl)c1)C(F)(F)F | – | – | – | 2.66 RFU/s | – | 0.142 µM | – | – |
| O=C(O)[C@H](Cc1c[nH]c2ccccc12)N[C@H](c1cccc(Cl)c1)C(F)(F)F | – | – | – | 4.15 RFU/s | – | 0.168 µM | – | – |
| N#CC1(NC(=O)[C@H](Cc2c[nH]c3ccccc23)N[C@H](c2ccccc2)C(F)(F)F)CC1 | – | > 10 µM | – | – | 1 µM | – | 11.5 µM | 33 µM |
| N#CC1(NC(=O)[C@H](Cc2ccccc2)N[C@H](c2ccccc2)C(F)(F)F)CC1 | inactive | – | 1.4 | 3.53 RFU/s | – | – | – | – |
| N#CC1(NC(=O)[C@H](Cc2ccccc2)NC(=O)c2ccccc2)CC1 | – | 0.316 µM | – | – | – | – | – | – |
| COc1ccc(C[C@H](N[C@H](c2ccccc2)C(F)(F)F)C(=O)NC2(C#N)CC2)cc1 | – | 7.94 µM | 1.5 | 3.17 RFU/s | – | – | – | – |
| CC(C)C[C@H](N[C@@H](c1ccccc1)C(F)(F)F)C(=O)N[C@H](C#N)Cc1ccccc1 | inactive | 0.00158 µM | 2.3 | – | 0.00501 µM | – | – | – |
